The list is not random: actives were taken first. Their share in the collection is about 2.3%.
PAFAH1B3 inh: PAFAH1B3 enzyme inhibitors, primary screen, biochemical, fluorescence polarization, human | 340,000 tested, 0.28% active | inhibition, % at 3.39 µM | Platelet-activating factor acetylhydrolase IB subunit alpha1 (Homo sapiens), Q15102 | recombinant PAFAH1B3, FP-rhodamine probe;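 active = inhibition above the screen-wide average of all tested compounds plus 3 SD, cut at about 25% in these data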
Target sequence (Q15102 whole entry, looked up): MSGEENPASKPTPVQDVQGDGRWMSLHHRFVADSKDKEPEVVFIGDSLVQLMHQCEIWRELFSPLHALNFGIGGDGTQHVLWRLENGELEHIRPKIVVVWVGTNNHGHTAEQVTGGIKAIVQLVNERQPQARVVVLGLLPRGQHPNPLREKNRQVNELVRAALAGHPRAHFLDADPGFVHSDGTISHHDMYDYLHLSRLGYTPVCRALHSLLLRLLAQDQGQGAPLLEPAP
PAFAH2 FP inh: PAFAH2 enzyme inhibitors, primary screen, biochemical, fluorescence polarization, human. Platelet-activating factor acetylhydrolase 2, cytoplasmic (Homo sapiens), Q99487. recombinant PAFAH2, FP-rhodamine activity probe. inhibition, % at 3.39 µM. 340,000 tested, 0.99% active. AID 492956, 2010;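 active = inhibition above the mean over all tested compounds plus 3 SD, cut at about 30% in these data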;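 note: inhibitors block probe labeling of enzyme so polarization drops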
TDP2 inh: human TDP2 enzyme inhibitors, primary screen, biochemical, epi absorbance, recombinant enzyme; inhibition, % at 12.8 µM; AID 720702, 2013; 370,000 tested, 0.34% active; Tyrosyl-DNA phosphodiesterase 2 (Homo sapiens), O95551; T5PNP hydrolysis, p-nitrophenol absorbance 415 nm;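 active = inhibition above the mean of all tested compounds plus 3 SD, set per campaign, cut at about 25% in these data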
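Assay system: Recombinant human TDP2 | Quantity: 120 nM TDP2 per well | Incubation: 2 h at 37 °C | Signal: Epi absorbance | Evaluation: Percent inhibition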
PAFAH1B2 FP inh: PAFAH1B2 enzyme inhibitors, primary screen, biochemical, fluorescence polarization, human. Platelet-activating factor acetylhydrolase IB subunit alpha2 (Homo sapiens), P68402. inhibition, % at 3.39 µM. recombinant PAFAH1B2, FP-rhodamine activity probe. 340,000 tested, 1.2% active;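 active = inhibition above the mean of all tested compounds plus 3 SD, cut at about 24% in these data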
Target sequence (P68402 whole entry, looked up): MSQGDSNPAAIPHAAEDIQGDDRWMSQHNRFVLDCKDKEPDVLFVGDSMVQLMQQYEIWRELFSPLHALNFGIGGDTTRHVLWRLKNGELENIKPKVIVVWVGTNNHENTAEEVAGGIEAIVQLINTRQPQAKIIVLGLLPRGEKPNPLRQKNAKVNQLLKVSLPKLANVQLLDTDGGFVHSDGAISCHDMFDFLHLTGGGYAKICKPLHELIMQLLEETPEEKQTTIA
Apaf1 inhib: inhibitors of human Apaf-1 apoptosome, primary screen, biochemical, DEVD-Rh110 fluorescence, uHTS. Apoptotic protease-activating factor 1 (Homo sapiens), O14727. reconstituted apoptosome caspase-3 activity. inhibition, % at 20 µM. 330,000 tested, 0.71% active; active = inhibition of at least 40% at 20 µM
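Medium: Hepes buffer, pH 7.5 / System: biochemical Apaf-1 apoptosome reconstitution / Measured by: Rh110 fluorescence, excitation 480 nm, emission 540 nm / Times: compound with Apaf-1, dATP, procaspase-3 30 min, then 50 min reaction, room temperature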
TDP2 inh conf: human TDP2 enzyme inhibitors, retest, confirmation, biochemical, epi absorbance, recombinant enzyme | shares compounds with TDP2 inh | absorbance read-out | inhibition, % at 12.8 µM | 1,100 tested, 22% active | AID 743263, 2014; in the data active = inhibition above about 25%
Of the large screens only hits and unclear results are named; the others gave an inactive call (follow-up assays come after a bar, where shown).

COc1cc(N)c(Cl)cc1C(=O)OCC(=O)NCc1cccs1	none
O=C(c1ccc(C#Cc2ccccc2)cc1)N1CCC(O)CC1	none (no result: PAFAH1B3 inh, PAFAH2 FP inh, PAFAH1B2 FP inh, Apaf1 inhib)
Nc1cc2ccccc2cc1NS(=O)(=O)N1CCCCC1	none (no result: PAFAH1B3 inh, PAFAH2 FP inh, PAFAH1B2 FP inh, Apaf1 inhib)
O=C(COC(=O)c1ccc([N+](=O)[O-])s1)NCc1ccccc1	none
Cc1[nH]n(-c2ccccc2)c(=O)c1/C=N/N1C(=O)c2cccc3cccc(c23)C1=O	TDP2 inh 31 | TDP2 inh conf inactive
COC(=O)c1cc2c(c3c4cc(F)ccc4n(S(=O)(=O)c4ccc(C)cc4)c13)C(=O)N(Cc1ccccc1)C2	none (no result: PAFAH1B3 inh, PAFAH2 FP inh, PAFAH1B2 FP inh, Apaf1 inhib)
O=Nc1c(O)[nH]c2ccc(F)cc12	none
COc1cc(C(C)=O)ccc1OCC(O)CN1CCN(c2ccccn2)CC1 (stereo unspecified)	TDP2 inh 26 | TDP2 inh conf inactive
COc1ccc(COC(=O)c2cccc(S(=O)(=O)N3CCN(C(C)=O)CC3)c2)cc1F	TDP2 inh 25 | TDP2 inh conf inactive
Cc1ccc(C2C(C#N)=C(N)Oc3n[nH]c(-c4cccs4)c32)s1 (stereo unspecified)	TDP2 inh 34 | TDP2 inh conf inactive
CCOc1ccc(CCNC(=O)C2CC(=O)N(CCc3ccccc3)C2)cc1OCC (stereo unspecified)	none
CCN1CCN(CC(=O)Nc2cc3c(cc2C(C)=O)OCO3)CC1	TDP2 inh 26 | TDP2 inh conf inactive
COc1ccc(-n2c(Cc3cccs3)nnc2SCC(=O)Nc2cccc3ccccc23)cc1	none (no result: PAFAH1B3 inh, PAFAH2 FP inh, PAFAH1B2 FP inh, Apaf1 inhib)
CCNC(=S)NS(=O)(=O)c1ccc(Cl)cc1	TDP2 inh 37 | TDP2 inh conf inactive
COc1ccc(/C=N/NC(=O)c2nnn(-c3nonc3N)c2CN(C)c2ccccc2)cc1	TDP2 inh 27 | TDP2 inh conf inactive
COc1ccc(S(=O)(=O)N2CCC(C(=O)NCc3ccncc3)CC2)cc1	TDP2 inh 26 | TDP2 inh conf inactive
FC(F)(F)c1ccccc1C(C#Cc1ccccc1)NCc1ccc2c(c1)OCO2 (stereo unspecified)	none (no result: PAFAH1B3 inh, PAFAH2 FP inh, PAFAH1B2 FP inh, Apaf1 inhib)
COC(=O)c1cccc(-n2nnnc2SCC(=O)Nc2nc3c(s2)CCCC3)c1	TDP2 inh 48 | TDP2 inh conf inactive
Cc1ccc(S(=O)(=O)N2CCC(C(=O)NCCN3CCOCC3)CC2)cc1C	none
COc1ccc(NC(=O)CSc2nnc(-c3cc(C)[nH]n3)n2N)cc1OC	TDP2 inh 30 | TDP2 inh conf inactive
CN(C)S(=O)(=O)c1cccc(C(=O)Nc2ccc(Cl)cn2)c1	none
CCOc1ccc(CCNC(=O)C2CC(=O)N(CCc3ccc(OC)c(OC)c3)C2)cc1OCC (stereo unspecified)	TDP2 inh 25 | TDP2 inh conf inactive
Cc1cccc(OC[C@@H](O)CN2CCC(C(O)(c3ccccc3)c3ccccc3)CC2)c1	none (no result: PAFAH1B3 inh, PAFAH2 FP inh, PAFAH1B2 FP inh, Apaf1 inhib)
COc1ccc(CNc2nc3nc(-c4ccccc4)cc(=O)n3[nH]2)cc1OC	TDP2 inh 33 | TDP2 inh conf inactive
O=C(CCn1c(=O)oc2ccc(Cl)cc21)N1CCN(c2ccccc2)CC1	TDP2 inh 25 | TDP2 inh conf inactive
CCCCC(Sc1nc(N)c(NC(=O)c2ccco2)c(=O)[nH]1)C(=O)O (stereo unspecified)	TDP2 inh 26 | TDP2 inh conf inactive
COc1cc(OC)c(OC)cc1CN1CCN(Cc2ccc(SC)cc2)CC1	TDP2 inh 25 | TDP2 inh conf inactive
Cc1cc(O)c(Sc2ncn[nH]2)cc1NS(=O)(=O)c1ccc(Cl)cc1	none
Cc1cccc(NC(=O)c2ccccc2NC(=O)Cc2ccccc2)c1C	none
CSc1ccc(CN(C)CC(=O)Nc2c(F)cccc2F)cc1	TDP2 inh 29 | TDP2 inh conf inactive
O=C(O)CCc1ccc(S(=O)(=O)Nc2ccccc2C(=O)NCCc2ccccc2)cc1	none
CC(C)C1NC2(C(=O)c3ccccc3C2=O)C2C(=O)N(c3ccc(F)cc3)C(=O)C12 (stereo unspecified)	TDP2 inh 40 | TDP2 inh conf inactive
Cn1c(-c2ccccc2)cnc1NCc1ccccc1	TDP2 inh 29 | TDP2 inh conf inactive
Nc1c(C(=O)OCC(=O)NCc2ccccc2)[nH]c(=O)[nH]c1=O	TDP2 inh 49 | TDP2 inh conf inactive
Oc1ccc(Nc2ccccc2F)c2cccnc12	TDP2 inh 36 (no result: PAFAH1B3 inh, PAFAH2 FP inh, PAFAH1B2 FP inh, Apaf1 inhib) | TDP2 inh conf inactive
O=C(NC1CCCC1)C1(C(=O)C2CC2)CC(c2ccccc2C(F)(F)F)=NO1 (stereo unspecified)	none (no result: PAFAH1B3 inh, PAFAH2 FP inh, PAFAH1B2 FP inh, Apaf1 inhib)
COc1ccccc1NC(=O)COC(=O)CC(C)(C)CC1=NS(=O)(=O)c2ccccc2N1	none
COc1ccc(C(=O)N/N=C/c2sc3ccccc3c2O)cc1	none (no result: TDP2 inh, Apaf1 inhib)
Cc1ccc(S(=O)(=O)Nc2ccc3c4c(cccc24)CC3)c(C)c1	none
CCOc1ccc(NC(C)c2cc(Cl)ccc2O)cc1 (stereo unspecified)	none
Cc1ccc(S(=O)(=O)N2CCC(C(=O)NCCCN3CCOCC3)CC2)cc1C	TDP2 inh 30 | TDP2 inh conf inactive
Nc1ccccc1SCC(=O)Nc1ccc(N2CCOCC2)cc1	TDP2 inh 28 | TDP2 inh conf inactive
Cc1cccc(N(CC(N)=O)C2SC(=O)N(c3ccccc3)C2=O)c1 (stereo unspecified)	none
COc1ccc(-n2c(N)c(C(=O)NCc3ccco3)c3nc4ccccc4nc32)cc1	TDP2 inh 27 | TDP2 inh conf inactive
Nn1cnnc1N/N=C/c1ccccc1C(F)(F)F	TDP2 inh 51 | TDP2 inh conf inactive
COC(=O)CC#C[C@H](C)[C@@H](NS(=O)(=O)c1ccc(C)cc1)C1CCCCC1	none (no result: PAFAH1B3 inh, PAFAH2 FP inh, PAFAH1B2 FP inh, Apaf1 inhib)
N#CC(C#N)=C1C=C2C=C(N3CCCCCC3)CCC2CC1 (stereo unspecified)	none (no result: Apaf1 inhib)
COCCCN1C(=O)[C@H](CC(=O)N2CCN(C(=O)C3CC3)CC2)[C@]2(C(=O)OC)CCCCC=C12	none (no result: PAFAH1B3 inh, PAFAH2 FP inh, PAFAH1B2 FP inh, Apaf1 inhib)
COc1ccc(C(=O)c2[nH]c(N)c(C(=O)c3c[nH]c4ccccc34)c2-c2ccc(OC)cc2)cc1	none (no result: PAFAH1B3 inh, PAFAH2 FP inh, PAFAH1B2 FP inh, Apaf1 inhib)
Cc1ccc(C(=O)NCCn2c(N)c(C#N)c3nc4ccccc4nc32)cc1	none
O=C1NCCCc2c1oc1ccc(O)cc21	none
